pKi: −log10 of the molar value. Calls of active or inactive are those of the source. The calls are words filed in the database; no cut-off is given here.
Experiments:
Hexose transporter 1 = molecular target: T1, Hexose transporter 1 (Plasmodium falciparum, UniProt O97467); experiment: Inhibition of D-glucose uptake mediated by PfHT expressed in Xenopus oocytes; type: functional, cell-based, Oocyte; conditions: for pKi: read-out: Ki; for Ki: oocyte
T1 sequence (O97467 whole entry): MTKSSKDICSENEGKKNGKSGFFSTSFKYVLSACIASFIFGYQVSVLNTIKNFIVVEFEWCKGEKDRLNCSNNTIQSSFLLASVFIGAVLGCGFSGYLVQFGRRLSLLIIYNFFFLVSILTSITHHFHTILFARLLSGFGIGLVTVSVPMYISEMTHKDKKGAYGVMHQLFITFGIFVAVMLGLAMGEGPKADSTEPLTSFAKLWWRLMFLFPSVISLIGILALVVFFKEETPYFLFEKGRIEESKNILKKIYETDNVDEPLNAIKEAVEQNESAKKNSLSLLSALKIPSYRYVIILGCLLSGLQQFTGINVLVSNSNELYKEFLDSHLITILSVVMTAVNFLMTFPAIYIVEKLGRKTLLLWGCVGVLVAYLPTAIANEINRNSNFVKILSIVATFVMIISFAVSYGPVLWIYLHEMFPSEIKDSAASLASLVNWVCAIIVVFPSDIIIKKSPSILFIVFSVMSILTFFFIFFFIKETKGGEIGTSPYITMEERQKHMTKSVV
Method in brief: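 Oocyte-expressed PfHT assay; values are means of three experiments with standard error of the mean, or two individual experiments where marked.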

[1] = molecular target: T2, Solute carrier family 2, facilitated glucose transporter member 1 (Homo sapiens) (UniProt P11166); experiment: Inhibitory activity against GLUT1
T2 sequence (whole entry): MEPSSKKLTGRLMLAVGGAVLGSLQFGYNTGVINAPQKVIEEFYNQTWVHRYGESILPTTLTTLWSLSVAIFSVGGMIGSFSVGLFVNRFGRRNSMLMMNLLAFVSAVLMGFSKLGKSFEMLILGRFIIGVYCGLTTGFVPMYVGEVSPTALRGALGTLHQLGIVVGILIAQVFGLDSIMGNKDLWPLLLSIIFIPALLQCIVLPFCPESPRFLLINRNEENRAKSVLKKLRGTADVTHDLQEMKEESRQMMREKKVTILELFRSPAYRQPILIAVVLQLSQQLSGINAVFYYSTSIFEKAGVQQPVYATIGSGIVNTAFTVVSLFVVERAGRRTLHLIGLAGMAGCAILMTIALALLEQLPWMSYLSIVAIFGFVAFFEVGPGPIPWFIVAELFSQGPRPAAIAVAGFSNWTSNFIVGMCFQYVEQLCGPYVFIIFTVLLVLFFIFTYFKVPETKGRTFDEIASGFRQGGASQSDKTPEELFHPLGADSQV

pKi (Hexose transporter 1) | inhibition [1] | Ki (Hexose transporter 1) | Structure (SMILES)
< 3.30 | inactive |  | CCCCCCCCCCCCCCO[C@H]1[C@H](O)[C@@H](CO)OC(O)[C@@H]1O (stereo partly specified)
< 3.30 | inactive |  | COC(=O)CCCCCCC#CCCCCCCCO[C@H]1[C@H](O)[C@@H](CO)OC(O)[C@@H]1O (stereo partly specified)
< 3.30 | inactive |  | C=CCOCCO[C@H]1[C@H](O)[C@@H](CO)OC(O)[C@@H]1O (stereo partly specified)
4.39 | inactive |  | C=CCCCCCCCO[C@H]1[C@H](O)[C@@H](CO)OC(O)[C@@H]1O (stereo partly specified)
4.43 | inactive |  | C=CCCCCCCCCCCCCCO[C@H]1[C@H](O)[C@@H](CO)OC(O)[C@@H]1O (stereo partly specified)
< 3.30 | inactive |  | CCCCCCCC/C=C/CCCCCCO[C@H]1[C@H](O)[C@@H](CO)OC(O)[C@@H]1O (stereo partly specified)
4.52 | inactive |  | CCCCCCCCCCCCO[C@H]1[C@H](O)[C@@H](CO)OC(O)[C@@H]1O (stereo partly specified)
 | inactive | Not Active | O=C(NCCCO[C@H]1[C@H](O)[C@@H](CO)OC(O)[C@@H]1O)C(F)(F)C(F)(F)C(F)(F)C(F)(F)C(F)(F)C(F)(F)F (stereo partly specified)
 | inactive |  | CCCCCCCCCCCCCCCCCCCCO[C@H]1[C@H](O)[C@@H](CO)OC(O)[C@@H]1O (stereo partly specified)
< 3.30 | inactive |  | CCCCCCCCCCCCCCCCCCO[C@H]1[C@H](O)[C@@H](CO)OC(O)[C@@H]1O (stereo partly specified)
4.52 | inactive |  | CCCCCCCCO[C@H]1[C@H](O)[C@@H](CO)OC(O)[C@@H]1O (stereo partly specified)
4.72 | inactive |  | CCCCCCCCCCO[C@H]1[C@H](O)[C@@H](CO)OC(O)[C@@H]1O (stereo partly specified)
4.19 | inactive |  | OC[C@H]1OC(O)[C@H](O)[C@@H](OCCCCCc2ccccc2)[C@@H]1O (stereo partly specified)
4.28 | inactive |  | C=CCCCCCCCCCO[C@H]1[C@H](O)[C@@H](CO)OC(O)[C@@H]1O (stereo partly specified)
3.89 | inactive |  | OC[C@H]1OC(O)[C@H](O)[C@@H](OCCCCCCCC(F)(F)C(F)(F)C(F)(F)C(F)(F)C(F)(F)C(F)(F)F)[C@@H]1O (stereo partly specified)
> 3.30 | inactive |  | CCCCCCCO[C@H]1[C@H](O)[C@@H](CO)OC(O)[C@@H]1O (stereo partly specified)
4.44 | inactive |  | C=CCCCCCCCCCCO[C@H]1[C@H](O)[C@@H](CO)OC(O)[C@@H]1O (stereo partly specified)
4.49 | inactive |  | CCCCCCCCCO[C@H]1[C@H](O)[C@@H](CO)OC(O)[C@@H]1O (stereo partly specified)
3.23 | inactive |  | C=CCCCCCCCOCCO[C@H]1[C@H](O)[C@@H](CO)OC(O)[C@@H]1O (stereo partly specified)
4.31 | inactive |  | C=CCCCCCCCCO[C@H]1[C@H](O)[C@@H](CO)OC(O)[C@@H]1O (stereo partly specified)
4.64 | inactive |  | CCCCCCCCCCCO[C@H]1[C@H](O)[C@@H](CO)OC(O)[C@@H]1O (stereo partly specified)
< 3.30 | inactive |  | C=CCOCCCCCCCO[C@H]1[C@H](O)[C@@H](CO)OC(O)[C@@H]1O (stereo partly specified)
3.83 | inactive |  | OC[C@H]1OC(O)[C@H](O)[C@@H](OCCCCCCCCc2ccccc2)[C@@H]1O (stereo partly specified)
 | inactive | Not Active | C=CCOCCOCCO[C@H]1[C@H](O)[C@@H](CO)OC(O)[C@@H]1O (stereo partly specified)
< 3.30 | inactive |  | OC[C@H]1OC(O)[C@H](O)[C@@H](OCCCC(F)(F)C(F)(F)C(F)(F)C(F)(F)C(F)(F)C(F)(F)F)[C@@H]1O (stereo partly specified)
4.09 | inactive |  | CCCCc1ccc(CCCCCO[C@H]2[C@H](O)[C@@H](CO)OC(O)[C@@H]2O)cc1 (stereo partly specified)

— ChEMBL document CHEMBL1138994, “Probing structure/affinity relationships for the Plasmodium falciparum hexose transporter with glucose derivatives” (Bioorg Med Chem Lett, 2006)
